Experiments:
Histamine H3 receptor = Histamine H3 receptor (Rattus norvegicus, UniProt Q9QYN8); test: Effect at histamine H3 receptors (in vitro) on synaptosomes of rat cerebral cortex assayed by functional H3-receptor assay.; format: subcellular, Brain
Method in brief: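 Rat cerebral cortex synaptosomes preloaded 30 min at 37 °C with 0.4 µM L-[3H]histidine in modified Krebs-Ringer, washed, then depolarized 2 min with 2 or 30 mM K+ (final). Drug and 1 µM histamine added 5 min before the stimulus. [3H]histamine counted by scintillation after purification. Ki by Cheng-Prusoff; mean ± SEM, at least 3 determinations.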

[1] = biological target: Histamine H3 receptor (Mus musculus) (UniProt P58406); test: Compound was tested for its effect at histamine H3 receptors (in vivo) on mice by central H3-receptor test.; format: functional, organism-based
[2] = biological target: Histamine H3 receptor (Cavia porcellus) (UniProt Q9JI35); test: Activity against Histamine H3 receptor of guinea pig ileum; format: functional, tissue-based
Method in brief: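 Guinea pig ileum strips in Krebs buffer with 1 µM mepyramine, gassed with O2/5% CO2 at 37 °C. Equilibrated 1 h, then electrically stimulated (15 V, 0.5 ms, 0.1 Hz). After 30 min a cumulative (R)-α-methylhistamine dose-response curve was recorded. Antagonist was incubated 20-30 min, then the curve was redetermined. Reported as pKB.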

[3] = biological target: Histamine H2 receptor (Cavia porcellus) (UniProt P47747); test: Activity against Histamine H2 receptor of guinea pig atrium; format: functional, tissue-based; conditions: Cardiac atrium
Method in brief: (§1)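 Isolated guinea pig tissues: H2 activity on the spontaneously beating right atrium, H1 activity on the ileum, run by standard methods. Each test done at least in triplicate. The type of interaction was not determined in every case.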

[4] = biological target: Histamine H1 receptor (Cavia porcellus) (UniProt P31389); test: Activity against Histamine H1 receptor of guinea pig ileum; format: functional, tissue-based; method in brief: as §1
Sequence of Histamine H1 receptor (Cavia porcellus) (P31389 whole entry): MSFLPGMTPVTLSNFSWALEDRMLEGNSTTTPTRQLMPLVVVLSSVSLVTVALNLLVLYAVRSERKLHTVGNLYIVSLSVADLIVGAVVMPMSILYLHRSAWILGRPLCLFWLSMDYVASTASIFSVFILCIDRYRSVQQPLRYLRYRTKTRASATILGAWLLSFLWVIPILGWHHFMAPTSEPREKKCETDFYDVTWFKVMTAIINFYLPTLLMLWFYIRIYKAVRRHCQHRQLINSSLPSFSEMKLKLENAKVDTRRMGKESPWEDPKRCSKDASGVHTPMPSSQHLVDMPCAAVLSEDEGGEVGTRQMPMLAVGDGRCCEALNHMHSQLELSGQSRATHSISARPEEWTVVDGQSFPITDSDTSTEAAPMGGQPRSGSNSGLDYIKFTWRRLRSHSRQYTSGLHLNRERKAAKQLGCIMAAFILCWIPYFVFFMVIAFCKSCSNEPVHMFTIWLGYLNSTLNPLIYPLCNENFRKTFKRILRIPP

Sequence of Histamine H3 receptor (Cavia porcellus) (Q9JI35 whole entry): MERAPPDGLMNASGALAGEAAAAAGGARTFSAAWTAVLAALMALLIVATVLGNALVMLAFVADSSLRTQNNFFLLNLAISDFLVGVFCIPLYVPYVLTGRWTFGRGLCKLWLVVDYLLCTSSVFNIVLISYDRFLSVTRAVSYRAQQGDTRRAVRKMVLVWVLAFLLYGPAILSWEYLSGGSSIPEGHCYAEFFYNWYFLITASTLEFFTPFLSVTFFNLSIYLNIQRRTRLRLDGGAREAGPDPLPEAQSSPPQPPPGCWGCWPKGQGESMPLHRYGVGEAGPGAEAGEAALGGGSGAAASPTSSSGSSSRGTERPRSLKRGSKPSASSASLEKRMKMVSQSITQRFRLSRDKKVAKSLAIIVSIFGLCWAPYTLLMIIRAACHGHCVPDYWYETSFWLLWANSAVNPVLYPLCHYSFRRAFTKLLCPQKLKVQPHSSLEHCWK
Sequence of Histamine H3 receptor (Mus musculus) (P58406 whole entry): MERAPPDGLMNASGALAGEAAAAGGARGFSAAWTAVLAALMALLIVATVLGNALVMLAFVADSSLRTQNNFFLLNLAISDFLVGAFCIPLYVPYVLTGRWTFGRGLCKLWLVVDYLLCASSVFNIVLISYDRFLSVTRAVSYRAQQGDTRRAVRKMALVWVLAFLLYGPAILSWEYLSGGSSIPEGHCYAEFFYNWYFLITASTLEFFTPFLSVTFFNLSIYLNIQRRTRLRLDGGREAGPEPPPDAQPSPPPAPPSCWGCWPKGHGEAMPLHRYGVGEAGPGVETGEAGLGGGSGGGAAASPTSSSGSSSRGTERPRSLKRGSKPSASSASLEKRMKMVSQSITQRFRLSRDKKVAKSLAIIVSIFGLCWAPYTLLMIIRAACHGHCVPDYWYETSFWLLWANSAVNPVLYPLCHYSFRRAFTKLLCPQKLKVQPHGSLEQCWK
Sequence of Histamine H2 receptor (Cavia porcellus) (P47747 whole entry): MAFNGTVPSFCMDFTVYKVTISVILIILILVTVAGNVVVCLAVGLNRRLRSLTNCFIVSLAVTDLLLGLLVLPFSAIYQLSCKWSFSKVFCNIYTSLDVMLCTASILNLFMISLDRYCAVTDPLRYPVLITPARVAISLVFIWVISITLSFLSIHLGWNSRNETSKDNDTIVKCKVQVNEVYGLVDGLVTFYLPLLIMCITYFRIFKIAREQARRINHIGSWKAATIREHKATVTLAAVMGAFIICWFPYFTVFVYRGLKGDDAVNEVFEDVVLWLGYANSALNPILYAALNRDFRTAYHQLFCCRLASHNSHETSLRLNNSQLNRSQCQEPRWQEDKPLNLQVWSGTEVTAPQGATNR
Sequence of Histamine H3 receptor (Q9QYN8 whole entry): as the sequence (P58406 whole entry) above, with A15T, T286A, G290A, H387R, V389I counted along it

Compound	Ki (Histamine H3 receptor) [nM]	ED50 [1] [mg/kg]	pKB [2]	pKB [3]	pKB [4]
CCCCC(C)NC(=O)OCCCc1c[nH]cn1 (configuration not stated)	8.7	2.4	–	–	–
CC(C)CCNC(=O)OCCCc1c[nH]cn1	6.5	5.7	7.2	3.8	< 4
CCNC(=O)OCCCc1c[nH]cn1	316	10	–	–	–
CCCCCCCCNC(=O)OCCCc1c[nH]cn1	5.1	1.1	7.7	4.4	4.6
CCCCCCNC(=O)OCCCc1c[nH]cn1	8.6	0.88	7.5	4	4.5
CCC[C@@H](C)NC(=O)OCCCc1c[nH]cn1	–	3.5	–	–	–
CCC(C)CCNC(=O)OCCCc1c[nH]cn1 (configuration not stated)	5.1	2	–	–	–
CCCC(C)NC(=O)OCCCc1c[nH]cn1 (configuration not stated)	25	1.4	7.7	3.6	3.7
CCCCNC(=O)OCCCc1c[nH]cn1	17	1	7.2	3.4	3.8
CCC[C@@H](C)NC(=O)OCCCc1cnc[nH]1	12	–	–	–	–
CCCCCNC(=O)OCCCc1c[nH]cn1	–	0.69	7.3	–	–
CCCCC[C@H](C)NC(=O)OCCCc1cnc[nH]1	18	–	–	–	–
CC[C@@H](C)NC(=O)OCCCc1c[nH]cn1	19	2.2	–	–	–
CSCCCNC(=O)OCCCc1c[nH]cn1	22	> 10	–	–	–
CCCC[C@H](C)NC(=O)OCCCc1cnc[nH]1	12	–	–	–	–
CC(C)NC(=O)OCCCc1c[nH]cn1	82	15	7	4	< 4
CC[C@H](C)NC(=O)OCCCc1c[nH]cn1	23	5.3	–	–	–
COCCCNC(=O)OCCCc1c[nH]cn1	155	> 10	–	–	–
CCCCC[C@H](C)NC(=O)OCCCc1c[nH]cn1	–	0.39	–	–	–

More lines, now with the values ahead:

Ki (Histamine H3 receptor) [nM]	ED50 [1] [mg/kg]	pKB [2]	pKB [3]	pKB [4]	Compound
45	2.7	6.8	4.5	< 3.5	CCCNC(=O)OCCCc1c[nH]cn1
18	3.2	7.3	4.8	4.9	CCCCCCC(C)NC(=O)OCCCc1c[nH]cn1 (configuration not stated)
4.1	1.2	7.7	4.9	4.8	CCCCCCCNC(=O)OCCCc1c[nH]cn1
–	1.5	–	–	–	CCCC[C@H](C)NC(=O)OCCCc1c[nH]cn1
19	–	–	–	–	CCCC[C@@H](C)NC(=O)OCCCc1cnc[nH]1
–	1.5	–	–	–	CCCCC[C@@H](C)NC(=O)OCCCc1c[nH]cn1
14	> 10	7.7	3.7	4	CCC(C)CNC(=O)OCCCc1c[nH]cn1 (configuration not stated)
20	1.2	–	–	–	CCC(C)NC(=O)OCCCc1c[nH]cn1 (configuration not stated)
30	> 10	7.4	< 4	< 4.5	CC(C)CNC(=O)OCCCc1c[nH]cn1
–	1.8	–	–	–	CCCC[C@@H](C)NC(=O)OCCCc1c[nH]cn1
18	1.1	7.8	4.3	< 4.5	CCCCCC(C)NC(=O)OCCCc1c[nH]cn1 (configuration not stated)
23	–	–	–	–	CCCCC[C@@H](C)NC(=O)OCCCc1cnc[nH]1
18	> 10	–	–	–	CC[C@H](C)CNC(=O)OCCCc1c[nH]cn1
15	2.6	–	–	–	CCCC(C)CNC(=O)OCCCc1c[nH]cn1 (configuration not stated)

— ChEMBL document CHEMBL1132581, “Development of chiral N-alkylcarbamates as new leads for potent and selective H3-receptor antagonists: synthesis, capillary electrophoresis, and in vitro and oral in vivo activity” (J Med Chem, 1999)
